Here are results for six compounds from publication PMC7981784 (Journal of medicinal chemistry, 2020).

One data set relates to HL60 (No MLL fusion). The data set is described as follows: Cell growth inhibition assay. Type of data set: cell-based, human. Conditions: ratio of cell growth IC50 values.
The next data set deals with SCID mice. The data set is described as follows: Tolerability studies in mice. Type of data set: in vivo. The method in brief: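 Female SCID mice, three per group, were dosed with test compound on days 1, 3 and 5 for one week. Mice were weighed and checked for clinical signs of toxicity. Weight loss greater than 10% was counted as toxic.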
For data set [1], the system named is HOXA9 gene expression. The data set is described as follows: Pharmacodynamics in MV4. Type of data set: in vivo, mice. The following applies: for effect in suppressing expression of HOXA9 gene: single intravenous dose 10 mg/kg, 24 hr, MV4;11 tumors in mice. The method in brief:
(§1)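 Mice bearing subcutaneous MV4;11 xenografts received a single IV dose of vehicle or test compound: 10 mg/kg with tumors taken at 24 h, or 25 mg/kg with tumors taken at 6, 24 and 48 h; 3 mice per time point. Tumors were snap-frozen in liquid N2 and powdered. Total RNA was reverse-transcribed and HOXA9 and MEIS1 quantified by TaqMan real-time PCR. Comparative Ct method, normalized to GAPDH, expressed relative to vehicle.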

The subject of data set [2] is MEIS1 gene expression. The data set is described as follows: Pharmacodynamics in MV4. Type of data set: in vivo, mice. Conditions: single intravenous dose 25 mg/kg; 6, 24 and 48 h. The method in brief:
as §1

The test system of the next data set is MV4;11 xenograft tumor. The data set is described as follows: In vivo antitumor efficacy in the MV4. The procedure, abridged:
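Female C.B-17 SCID mice received 5 × 10^6 MV4;11 cells subcutaneously in the flank, in 1:1 PBS/Matrigel (final Matrigel 5 mg/mL). At tumor volumes of 60–140 mm3, mice were randomized into groups of 7. Test compound was given IV in 10% PEG 400:3% Cremophor EL:87% PBS at 10 or 25 mg/kg, every other day, 3 times per week, for 11 doses; controls got vehicle. Caliper volume = (A×B2)/2. Tumor volume and body weight were measured 2–3 times weekly during treatment and at least weekly afterwards.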

The test system of data set [3] is HOXA9 gene expression. Conditions: single dose 50 mg/kg intravenous; previous study; cited from earlier work.
Data set [4] deals with MEIS1 gene expression. The following applies: single dose 50 mg/kg intravenous; previous study; cited from earlier work.
Where [5] appears, read: 25 mg/kg every other day (three times a week) for one week.
Where [6] appears, read: intravenous 10 mg/kg every other day (three times a week) for one week.

Turning to `COC(=O)N[C@H]1CCC[C@@H]1[C@](CN(C)C)(c1cccc(F)c1)C1CCN(CC2CN(c3ccc(S(=O)(=O)C4CN(C(=O)/C=C/CN(C)C)C4)cc3)C2)CC1` [Compound 9, Methyl ((1S,2R)-2-((S)-2-(dimethylamino)-1-(1-((1-(4-((1-((E)-4-(dimethylamino)but-2-enoyl)azetidin-3-yl)sulfonyl)phenyl)azetidin-3-yl)methyl)piperidin-4-yl)-1-(3-fluorophenyl)ethyl)cyclopentyl)carbamate], the “cellular selectivity for MV4;11 and MOLM-13 cell lines over HL-60 cell line” value with HL60 (No MLL fusion) is listed as over 300 times.
`COC(=O)N[C@H]1CCC[C@@H]1[C@](CN1CCC1)(c1cccc(F)c1)C1CCN(CC2CN(c3ccc(S(=O)(=O)C4CN(C(=O)/C=C/CN(C)C)C4)cc3)C2)CC1` [Compound 10, Methyl ((1S,2R)-2-((S)-2-(azetidin-1-yl)-1-(1-((1-(4-((1-((E)-4-(dimethylamino)but-2-enoyl)azetidin-3-yl)sulfonyl)phenyl)azetidin-3-yl)methyl)piperidin-4-yl)-1-(3-fluorophenyl)ethyl)cyclopentyl)carbamate] came in with an animal weight loss in the data set on SCID mice (setting [5]) of over 10%. In the data set with SCID mice (setting [6]), the tolerability entry is given as “well tolerated”. In addition, in the data set on HOXA9 gene expression [1], the “effect in suppressing expression of HOXA9 gene” value (“effect in suppressing expression” below) is “significant but modest effect”. For the same compound, in the data set with HL60 (No MLL fusion), the “cellular selectivity for MV4;11 and MOLM-13 cell lines over HL-60 cell line” value is on record as over 300 times.
With `COC(=O)N[C@H]1CCC[C@@H]1[C@](CN1CCC1)(c1cccc(F)c1)C1CCN(CC2CN(c3ccc(S(=O)(=O)C4CN(C(=O)/C=C/CN5CCC5)C4)cc3)C2)CC1` [Compound 14, Methyl ((1S,2R)-2-((S)-2-(azetidin-1-yl)-1-(1-((1-(4-((1-((E)-4-(azetidin-1-yl)but-2-enoyl)azetidin-3-yl)sulfonyl)phenyl)azetidin-3-yl)methyl)piperidin-4-yl)-1-(3-fluorophenyl)ethyl)cyclopentyl)carbamate], the “cellular selectivity for MLL leukemia cells over HL-60 (non-MLL leukemia cells)” value in the data set on HL60 (No MLL fusion) is over 700 fold.
On to `COC(=O)N[C@H]1CCC[C@@H]1[C@](CN1CCC1)(c1cccc(F)c1)C1CCN(CC2CN(c3ccc(S(=O)(=O)C4CN(C(=O)/C=C/CN5CCCC5)C4)cc3)C2)CC1` [Compound 15, Methyl ((1S,2R)-2-((S)-2-(azetidin-1-yl)-1-(3-fluorophenyl)-1-(1-((1-(4-((1-((E)-4-(pyrrolidin-1-yl)but-2-enoyl)azetidin-3-yl)sulfonyl)phenyl)azetidin-3-yl)methyl)piperidin-4-yl)ethyl)cyclopentyl)carbamate], for which the animal weight loss in the data set on SCID mice (setting [5]) is recorded as over 10%. Moreover, the tolerability result with SCID mice (setting [6]) is reported as “well tolerated”. Further, the “effect in suppressing expression” value in the data set with HOXA9 gene expression [1] is listed as “significant but modest effect”. The “cellular selectivity for MLL leukemia cells over HL-60 (non-MLL leukemia cells)” value with HL60 (No MLL fusion) is listed as over 200 fold.
In the case of `COC(=O)N[C@H]1CCC[C@@H]1[C@](CN1CCC1)(c1cccc(F)c1)C1CCN(CC2CN(c3ccc(S(=O)(=O)C4CN(C(=O)/C=C/CN5CCCCC5)C4)cc3)C2)CC1` [Compound 16, Methyl ((1S,2R)-2-((S)-2-(azetidin-1-yl)-1-(3-fluorophenyl)-1-(1-((1-(4-((1-((E)-4-(piperidin-1-yl)but-2-enoyl)azetidin-3-yl)sulfonyl)phenyl)azetidin-3-yl)methyl)piperidin-4-yl)ethyl)cyclopentyl)carbamate], the tolerability entry with SCID mice (setting [5]) and in the data set with SCID mice (setting [6]) was “well tolerated” throughout. Besides, in the data set on HOXA9 gene expression [1], the “effect in suppressing expression” value is “significant but modest effect”. The “suppression of HOXA9 gene expression in tumor tissue” value in the data set with HOXA9 gene expression [1] (single intravenous dose 25 mg/kg, 6, 24 and 48 h) is given as “effectively suppresses”. In addition, the “suppression of MEIS1 gene expression in tumor tissue” value in the data set with MEIS1 gene expression [2] is recorded as “effectively suppresses”. In addition, the “effect on tumor growth over vehicle control” value in the data set with MV4;11 xenograft tumor (10 mg/kg IV every other day, 3 times per week, 11 doses) is “no effect on tumor growth”. In the data set with MV4;11 xenograft tumor (10 or 25 mg/kg IV, during and after treatment), the “body weight change and drug-related toxicity” value is listed as “no significant weight change”.
With `COC(=O)N[C@H]1CCC[C@@H]1[C@](C#N)(c1cccc(F)c1)C1CCN(CC2CN(c3ccc(S(=O)(=O)C4CN(C(=O)/C=C/CN(C)C)C4)cc3)C2)CC1` [Compound M-525], the “suppression of HOXA9 gene expression in MV4;11 xenograft tumor tissue” value with HOXA9 gene expression [3] is reported as “strong suppression”. Moreover, the “suppression of MEIS1 gene expression in MV4;11 xenograft tumor tissue” value in the data set on MEIS1 gene expression [4] is on record as “strong suppression”.
